Activity calls are given as the source filed them.

Experiment [1] has as its system Mus musculus. The experiment in a line: Analgesic activity in Swiss mouse assessed as maximum possible tail flick latency at 1.25 mg/kg, sc upto 120 mins. It is filed as functional, organism-based. The arrangement: dose 1.25 mg/kg. In short, it runs like this: (§1)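 Male Swiss mice, 12 per group, were given compound subcutaneously at doses between 1.25 and 30 mg/kg. Analgesia was measured by tail-flick with an 8 s cut-off to avoid tissue damage. Readings were taken several times from 20 to 120 min after dosing. Inhibition was expressed as percent maximum possible effect (%MPE) by the D'Amour–Smith method.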
In general terms: Thermal pain tests record how soon the animal reacts.

Experiment [2] relates to Mus musculus. As to the kind of experiment: Analgesic activity in Swiss mouse assessed as maximum possible tail flick latency at 1.25 mg/kg, sc. It counts as functional. The note with it: route subcutaneous. In short, it runs like this: as §1
For experiment [3], the system named is Mus musculus. The experiment in a line: Analgesic activity in sc dosed Swiss mouse assessed as assessed as thermal-stimulus induced tail flick latency after 30 mins. The settings on record: 0.5 h.
Experiment [4] concerns Mus musculus. The experiment in a line: Analgesic activity in po dosed Swiss mouse assessed as thermal-stimulus induced tail flick latency. It is filed as functional. In outline: (§2)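 Compound was given […] to male Swiss mice, 12 per group. Analgesia was measured by tail-flick with an 8 s cut-off. Responsiveness was read several times from 20 to 120 min after dosing. Tail-flick inhibition was expressed as percent maximum possible effect (%MPE) by the D'Amour–Smith method.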

Experiment [5] deals with Mus musculus. The experiment in a line: Analgesic activity in Swiss mouse assessed as maximum possible tail flick latency at 10 mg/kg, po. It counts as functional. In short, it runs like this:
as §2

Experiment [6] concerns Mus musculus. As to the kind of experiment: Analgesic activity in sc dosed Swiss mouse assessed as assessed as thermal-stimulus induced tail flick latency after 60 mins. The note with it: 1 h. It counts as functional.

With `CN1CC[C@]23c4c5ccc(O)c4O[C@H]2[C@@H](O[C@@H]2O[C@H](c4nc6n(n4)CCC(O)N6)[C@@H](O)[C@H](O)[C@H]2O)C=C[C@H]3[C@H]1C5.O=C(O)C(F)(F)F` (stereo not given in full), the outcome in the experiment on Mus musculus [1] was Active. Also, the MPE with Mus musculus [2] is recorded as 80%.

For the compound `Cc1nnc([C@H]2O[C@@H](O[C@H]3C=C[C@H]4[C@H]5Cc6ccc(O)c7c6[C@@]4(CCN5C)[C@H]3O7)[C@H](O)[C@@H](O)[C@@H]2O)o1.O=C(O)C(F)(F)F`, the result with Mus musculus [1] was Active. In addition, in the experiment with Mus musculus [2], the MPE is 80%.

What is called ED50 is the dose at which the effect has come halfway, by size or by number of responders. On to `CN1CC[C@]23c4c5ccc(O)c4O[C@H]2[C@@H](O)C=C[C@H]3[C@H]1C5` [MORPHINE], for which the ED50 with Mus musculus [3] was 4.4 mg/kg.

Regarding `CN1CC[C@]23c4c5ccc(O)c4O[C@H]2[C@@H](O[C@@H]2O[C@H](c4nnn[nH]4)[C@@H](O)[C@H](O)[C@H]2O)C=C[C@H]3[C@H]1C5.O=C(O)C(F)(F)F`, the median effective dose (ED50) in the experiment with Mus musculus [4] is 2.5 mg/kg. Moreover, the outcome in the experiment on Mus musculus [1] was Active. The values for the MPE in the experiment with Mus musculus [2] and in the experiment on Mus musculus [5] were 80% and 78%, respectively.

Regarding `CN1CC[C@]23c4c5ccc(O)c4O[C@H]2[C@@H](O[C@@H]2O[C@H](C(=O)O)[C@@H](O)[C@H](O)[C@H]2O)C=C[C@H]3[C@H]1C5` [MORPHINE GLUCURONIDE], the ED50 with Mus musculus [6] is 2.7 mg/kg.

Values taken from ChEMBL document CHEMBL1821654, “Synthesis and biological evaluation of analogues of M6G” (2011).
